A short description of data set [1]: Cytotoxicity against human MRC5 cells by neutral red uptake assay. The data set is classed as cell-based. Summed up:
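MRC-5 human lung fibroblasts seeded at 2.5 x 10^4 cells/well and incubated 24 h. Medium then replaced with MEM plus 2% FBS. Drug diluted serially 5-fold from 100 μM to 0.03 μM and exposed for 7 days. Cells stained with neutral red for 1 h, dye solubilized in 1% acetic acid/50% ethanol, OD read at 540 nm. CC50 (50% viability reduction) calculated; mean ± SD of 3 experiments.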

Data set [2] is described as follows: Specificity index, Ratio of CC50 for MCR5 cells to EC50 for HSV1. The format is functional. In short, it runs like this:
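Ratio of CC50 to EC50, both measured in MRC-5 human lung fibroblasts. […] CC50: neutral red uptake after 7 days, 5-fold dilutions from 100 μM to 0.03 μM, OD 540 nm; mean of 3 experiments.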

In ChEMBL document CHEMBL1146340, “Synthesis of the 5-phosphono-pent-2-en-1-yl nucleosides: a new class of antiviral acyclic nucleoside phosphonates” (Bioorg Med Chem, 2007) one finds CC50 and Selectivity index data, which are given here for ten molecules.

A word on the CC50: it is the concentration at which the toxic effect on the cells reaches its halfway point. A high value points to better tolerance by the cells. As for `CCCCCCCCCCCCCCCCOCCCOP(=O)(O)CC/C=C\Cn1cnc2c(=O)nc(N)[nH]c21`, the half-maximal cytotoxic concentration (CC50) in data set [1] worked out at 12.2 µM. Moreover, the Selectivity index in data set [2] amounted to 2.1.

On to `Cc1cn(C/C=C\CCP(=O)(O)O)c(=O)[nH]c1=O`, for which the CC50 in data set [1] was over 100 µM.

In turn, `Nc1ncnc2c1ncn2C/C=C\CCP(=O)(O)O` yielded a CC50 in data set [1] of over 100 µM.

The molecule `O=c1nc(O)ccn1C/C=C\CCP(=O)(O)O` yielded a CC50 in data set [1] of over 100 µM.

The molecule `CCCCCCCCCCCCCCCCOCCCOP(=O)(O)CC/C=C\Cn1cnc2c(N)ncnc21` returned a half-maximal cytotoxic concentration (CC50) in data set [1] of 17.3 µM. Besides, the Selectivity index in data set [2] amounted to 0.96.

Regarding `CCCCCCCCCCCCCCCCOCCCOP(=O)(O)CC/C=C\Cn1cc(C)c(=O)[nH]c1=O`, in data set [1], the CC50 is 7.4 µM. Also, the Selectivity index in data set [2] is recorded as 8.22.

In data set [1], `Nc1ccn(C/C=C\CCP(=O)(O)O)c(=O)n1` displayed a cytotoxic concentration (CC50) of over 100 µM.

In data set [1], `CCCCCCCCCCCCCCCCOCCCOP(=O)(O)CC/C=C\Cn1ccc(N)nc1=O` gave a half-maximal cytotoxic concentration (CC50) of 11.2 µM. For the same molecule, in data set [2], the Selectivity index stood at 2.38.

In data set [1], `CCCCCCCCCCCCCCCCOCCCOP(=O)(O)CC/C=C\Cn1ccc(=O)[nH]c1=O` showed a 50% cytotoxic concentration (CC50) of 51 µM.

For `Nc1nc(=O)c2ncn(C/C=C\CCP(=O)(O)O)c2[nH]1`, the cytotoxic concentration (CC50) in data set [1] was over 100 µM.
